Measurements reported in ChEMBL document CHEMBL1134320, “Structure of protein tyrosine phosphatase 1B in complex with inhibitors bearing two phosphotyrosine mimetics” (J Med Chem, 2001).

Tests used:
[1] = target: T1, Tyrosine-protein phosphatase non-receptor type 1 (Homo sapiens, UniProt P18031); assay: Binding affinity towards the binding site in PTP1B enzyme
T1 sequence (P18031 whole entry): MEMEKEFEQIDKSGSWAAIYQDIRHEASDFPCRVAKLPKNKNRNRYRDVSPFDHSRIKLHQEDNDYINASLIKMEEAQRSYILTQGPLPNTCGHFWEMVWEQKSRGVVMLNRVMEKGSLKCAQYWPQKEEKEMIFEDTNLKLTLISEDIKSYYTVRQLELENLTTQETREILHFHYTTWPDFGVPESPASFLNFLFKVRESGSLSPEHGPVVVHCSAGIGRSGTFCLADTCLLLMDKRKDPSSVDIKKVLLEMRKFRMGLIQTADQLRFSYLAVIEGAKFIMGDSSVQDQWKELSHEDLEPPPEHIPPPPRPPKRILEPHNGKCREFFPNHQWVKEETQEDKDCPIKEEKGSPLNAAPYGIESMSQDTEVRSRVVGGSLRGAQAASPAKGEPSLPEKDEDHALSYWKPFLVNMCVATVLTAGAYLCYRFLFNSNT

[2] = target: T2, Receptor-type tyrosine-protein phosphatase C (Homo sapiens, UniProt P08575); assay: Inhibitory activity against Protein tyrosine phosphatase CD45.
T2 sequence (P08575 whole entry): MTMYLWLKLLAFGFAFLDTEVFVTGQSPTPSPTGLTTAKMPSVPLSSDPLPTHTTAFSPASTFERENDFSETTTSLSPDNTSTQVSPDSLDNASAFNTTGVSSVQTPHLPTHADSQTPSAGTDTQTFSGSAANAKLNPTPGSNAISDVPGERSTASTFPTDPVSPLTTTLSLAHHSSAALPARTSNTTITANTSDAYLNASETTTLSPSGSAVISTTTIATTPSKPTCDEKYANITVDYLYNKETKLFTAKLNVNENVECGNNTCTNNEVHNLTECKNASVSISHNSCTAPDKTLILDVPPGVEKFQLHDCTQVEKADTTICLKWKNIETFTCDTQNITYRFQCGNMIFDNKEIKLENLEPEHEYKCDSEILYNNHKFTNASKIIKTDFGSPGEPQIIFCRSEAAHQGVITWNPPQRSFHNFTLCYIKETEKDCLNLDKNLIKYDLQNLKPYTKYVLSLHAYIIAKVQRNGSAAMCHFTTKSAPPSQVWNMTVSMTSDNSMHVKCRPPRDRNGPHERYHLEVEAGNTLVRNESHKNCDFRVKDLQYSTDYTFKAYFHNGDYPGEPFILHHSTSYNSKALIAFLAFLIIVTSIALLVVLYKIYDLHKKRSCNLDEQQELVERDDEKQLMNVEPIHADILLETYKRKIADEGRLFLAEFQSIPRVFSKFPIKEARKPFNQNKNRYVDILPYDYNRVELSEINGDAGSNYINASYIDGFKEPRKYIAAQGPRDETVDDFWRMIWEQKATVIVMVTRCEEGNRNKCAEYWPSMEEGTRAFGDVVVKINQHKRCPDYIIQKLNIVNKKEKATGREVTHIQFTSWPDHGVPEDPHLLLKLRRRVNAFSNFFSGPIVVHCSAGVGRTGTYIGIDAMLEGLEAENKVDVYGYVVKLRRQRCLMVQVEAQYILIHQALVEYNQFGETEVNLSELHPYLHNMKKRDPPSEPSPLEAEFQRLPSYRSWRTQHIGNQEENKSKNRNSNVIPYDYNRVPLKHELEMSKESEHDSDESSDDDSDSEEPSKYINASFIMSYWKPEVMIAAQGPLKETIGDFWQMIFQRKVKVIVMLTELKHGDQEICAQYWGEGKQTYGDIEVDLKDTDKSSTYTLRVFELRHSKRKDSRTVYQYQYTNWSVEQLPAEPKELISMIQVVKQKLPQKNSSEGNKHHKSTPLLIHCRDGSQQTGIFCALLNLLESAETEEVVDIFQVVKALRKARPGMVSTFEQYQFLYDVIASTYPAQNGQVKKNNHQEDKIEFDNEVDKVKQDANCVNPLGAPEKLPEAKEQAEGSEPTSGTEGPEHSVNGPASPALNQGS
Method in brief: (§1)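 Phosphatase activity was read with 3,6-fluorescein diphosphate (FDP) as substrate, at roughly the KM concentration for each enzyme. IC50 came from 10 inhibitor concentrations fitted to a four-parameter equation, with errors under 10%. Constructs: flag-PTP1B (1–320); flag-CD45 intracellular domain; GST-PTPβ, GST-SHP1 and GST-SHP2; human recombinant TCPTP from E. coli; flag-CDC25a from baculovirus-infected Sf9 cells.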

[3] = target: T1, Tyrosine-protein phosphatase non-receptor type 1; assay: Inhibitory activity against Protein tyrosine phosphatase 1B (PTP1B).
Method in brief: as §1, with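 “enzyme.” for “enzyme. IC50 came from 10 inhibitor concentrations fitted to a four-parameter equation, with errors under 10%.”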

[4] = target: T1, Tyrosine-protein phosphatase non-receptor type 1; assay: Binding affinity towards the site of PTP1B enzyme
[5] = target: Receptor-type tyrosine-protein phosphatase beta (Homo sapiens, UniProt P23467); assay: Inhibitory activity against Protein tyrosine phosphatase PTPbeta.; method in brief: as §1
[6] = target: Tyrosine-protein phosphatase non-receptor type 6 (Homo sapiens, UniProt P29350); assay: Inhibitory activity against Protein tyrosine phosphatase SHP-1.; method in brief: as §1
[7] = target: T3, Tyrosine-protein phosphatase non-receptor type 11 (Homo sapiens, UniProt Q06124); assay: Inhibitory activity against Protein tyrosine phosphatase SHP-2.; method in brief: as §1
T3 sequence (Q06124 whole entry): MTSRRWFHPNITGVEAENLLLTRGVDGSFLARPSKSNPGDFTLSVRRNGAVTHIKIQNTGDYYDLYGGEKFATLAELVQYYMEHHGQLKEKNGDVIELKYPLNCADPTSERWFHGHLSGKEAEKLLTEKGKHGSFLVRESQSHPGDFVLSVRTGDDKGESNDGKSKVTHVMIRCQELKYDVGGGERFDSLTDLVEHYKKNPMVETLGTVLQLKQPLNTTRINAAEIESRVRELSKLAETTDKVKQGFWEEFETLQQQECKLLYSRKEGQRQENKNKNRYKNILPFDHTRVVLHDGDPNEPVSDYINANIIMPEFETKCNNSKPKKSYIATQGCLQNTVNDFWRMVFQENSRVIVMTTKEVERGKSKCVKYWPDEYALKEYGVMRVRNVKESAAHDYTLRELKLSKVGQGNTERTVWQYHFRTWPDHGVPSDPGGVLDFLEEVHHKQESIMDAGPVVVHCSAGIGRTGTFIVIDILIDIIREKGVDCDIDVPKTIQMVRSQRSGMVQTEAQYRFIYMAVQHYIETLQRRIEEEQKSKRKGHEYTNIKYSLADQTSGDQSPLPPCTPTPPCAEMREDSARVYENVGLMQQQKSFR

[8] = target: T4, Tyrosine-protein phosphatase non-receptor type 2 (Homo sapiens, UniProt P17706); assay: Inhibitory activity against Protein tyrosine phosphatase TCPTP.; method in brief: as §1
T4 sequence (P17706 whole entry): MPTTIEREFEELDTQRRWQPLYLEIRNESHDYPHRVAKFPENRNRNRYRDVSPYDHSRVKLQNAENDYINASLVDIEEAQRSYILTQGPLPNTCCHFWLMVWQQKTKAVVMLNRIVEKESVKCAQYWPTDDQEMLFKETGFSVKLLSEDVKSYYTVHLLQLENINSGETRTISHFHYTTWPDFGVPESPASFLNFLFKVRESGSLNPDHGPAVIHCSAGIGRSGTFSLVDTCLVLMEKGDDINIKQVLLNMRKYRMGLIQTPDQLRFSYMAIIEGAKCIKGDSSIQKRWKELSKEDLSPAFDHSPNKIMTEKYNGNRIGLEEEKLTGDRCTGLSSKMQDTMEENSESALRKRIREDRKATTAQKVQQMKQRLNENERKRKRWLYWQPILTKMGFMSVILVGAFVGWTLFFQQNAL

[9] = target: T5, M-phase inducer phosphatase 1 (Homo sapiens, UniProt P30304); assay: Inhibitory activity against Protein tyrosine phosphatase cell division cycle 25A; method in brief: as §1
T5 sequence (P30304 whole entry): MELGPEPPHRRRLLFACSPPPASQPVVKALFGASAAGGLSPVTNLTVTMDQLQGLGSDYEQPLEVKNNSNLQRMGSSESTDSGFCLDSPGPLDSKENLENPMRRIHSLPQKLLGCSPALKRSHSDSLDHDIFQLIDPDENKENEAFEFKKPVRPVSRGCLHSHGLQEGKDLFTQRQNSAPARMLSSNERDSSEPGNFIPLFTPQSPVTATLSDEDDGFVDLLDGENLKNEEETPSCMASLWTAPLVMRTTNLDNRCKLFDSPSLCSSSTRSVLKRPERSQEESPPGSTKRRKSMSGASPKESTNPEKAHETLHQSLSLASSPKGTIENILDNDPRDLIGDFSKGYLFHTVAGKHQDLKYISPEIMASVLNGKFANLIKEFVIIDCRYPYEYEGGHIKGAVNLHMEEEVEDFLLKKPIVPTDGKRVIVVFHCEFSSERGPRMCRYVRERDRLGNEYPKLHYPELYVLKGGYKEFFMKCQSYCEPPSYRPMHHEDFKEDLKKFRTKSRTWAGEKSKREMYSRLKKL

[10] = target: T6, Tyrosine-protein phosphatase non-receptor type 4 (Homo sapiens, UniProt P29074); assay: Inhibitory activity against Protein tyrosine phosphatase PTPmeg-1.
T6 sequence (P29074 whole entry): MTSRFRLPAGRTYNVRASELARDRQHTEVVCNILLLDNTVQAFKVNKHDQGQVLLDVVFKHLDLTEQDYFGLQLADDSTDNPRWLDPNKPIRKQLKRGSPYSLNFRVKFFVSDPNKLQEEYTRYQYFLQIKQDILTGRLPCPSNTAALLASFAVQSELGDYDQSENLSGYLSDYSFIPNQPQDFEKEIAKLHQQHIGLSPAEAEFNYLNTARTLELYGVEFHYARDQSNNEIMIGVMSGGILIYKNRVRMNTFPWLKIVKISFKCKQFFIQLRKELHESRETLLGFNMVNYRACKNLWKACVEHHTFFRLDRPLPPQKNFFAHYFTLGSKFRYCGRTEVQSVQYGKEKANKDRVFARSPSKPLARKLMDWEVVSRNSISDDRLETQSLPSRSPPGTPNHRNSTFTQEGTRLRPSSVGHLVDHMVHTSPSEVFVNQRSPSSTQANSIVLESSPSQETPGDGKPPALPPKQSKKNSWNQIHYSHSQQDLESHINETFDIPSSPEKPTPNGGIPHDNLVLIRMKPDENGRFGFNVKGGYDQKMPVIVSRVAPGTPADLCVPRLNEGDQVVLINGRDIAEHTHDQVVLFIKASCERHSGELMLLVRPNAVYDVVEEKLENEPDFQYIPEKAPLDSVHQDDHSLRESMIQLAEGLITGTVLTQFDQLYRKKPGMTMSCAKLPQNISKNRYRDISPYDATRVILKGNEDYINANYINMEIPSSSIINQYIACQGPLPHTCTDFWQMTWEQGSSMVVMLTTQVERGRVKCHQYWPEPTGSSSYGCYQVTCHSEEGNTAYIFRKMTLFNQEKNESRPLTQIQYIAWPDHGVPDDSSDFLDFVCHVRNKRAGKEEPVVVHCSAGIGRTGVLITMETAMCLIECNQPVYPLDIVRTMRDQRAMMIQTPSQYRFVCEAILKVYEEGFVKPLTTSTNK

Sequence of Receptor-type tyrosine-protein phosphatase beta (P23467 whole entry): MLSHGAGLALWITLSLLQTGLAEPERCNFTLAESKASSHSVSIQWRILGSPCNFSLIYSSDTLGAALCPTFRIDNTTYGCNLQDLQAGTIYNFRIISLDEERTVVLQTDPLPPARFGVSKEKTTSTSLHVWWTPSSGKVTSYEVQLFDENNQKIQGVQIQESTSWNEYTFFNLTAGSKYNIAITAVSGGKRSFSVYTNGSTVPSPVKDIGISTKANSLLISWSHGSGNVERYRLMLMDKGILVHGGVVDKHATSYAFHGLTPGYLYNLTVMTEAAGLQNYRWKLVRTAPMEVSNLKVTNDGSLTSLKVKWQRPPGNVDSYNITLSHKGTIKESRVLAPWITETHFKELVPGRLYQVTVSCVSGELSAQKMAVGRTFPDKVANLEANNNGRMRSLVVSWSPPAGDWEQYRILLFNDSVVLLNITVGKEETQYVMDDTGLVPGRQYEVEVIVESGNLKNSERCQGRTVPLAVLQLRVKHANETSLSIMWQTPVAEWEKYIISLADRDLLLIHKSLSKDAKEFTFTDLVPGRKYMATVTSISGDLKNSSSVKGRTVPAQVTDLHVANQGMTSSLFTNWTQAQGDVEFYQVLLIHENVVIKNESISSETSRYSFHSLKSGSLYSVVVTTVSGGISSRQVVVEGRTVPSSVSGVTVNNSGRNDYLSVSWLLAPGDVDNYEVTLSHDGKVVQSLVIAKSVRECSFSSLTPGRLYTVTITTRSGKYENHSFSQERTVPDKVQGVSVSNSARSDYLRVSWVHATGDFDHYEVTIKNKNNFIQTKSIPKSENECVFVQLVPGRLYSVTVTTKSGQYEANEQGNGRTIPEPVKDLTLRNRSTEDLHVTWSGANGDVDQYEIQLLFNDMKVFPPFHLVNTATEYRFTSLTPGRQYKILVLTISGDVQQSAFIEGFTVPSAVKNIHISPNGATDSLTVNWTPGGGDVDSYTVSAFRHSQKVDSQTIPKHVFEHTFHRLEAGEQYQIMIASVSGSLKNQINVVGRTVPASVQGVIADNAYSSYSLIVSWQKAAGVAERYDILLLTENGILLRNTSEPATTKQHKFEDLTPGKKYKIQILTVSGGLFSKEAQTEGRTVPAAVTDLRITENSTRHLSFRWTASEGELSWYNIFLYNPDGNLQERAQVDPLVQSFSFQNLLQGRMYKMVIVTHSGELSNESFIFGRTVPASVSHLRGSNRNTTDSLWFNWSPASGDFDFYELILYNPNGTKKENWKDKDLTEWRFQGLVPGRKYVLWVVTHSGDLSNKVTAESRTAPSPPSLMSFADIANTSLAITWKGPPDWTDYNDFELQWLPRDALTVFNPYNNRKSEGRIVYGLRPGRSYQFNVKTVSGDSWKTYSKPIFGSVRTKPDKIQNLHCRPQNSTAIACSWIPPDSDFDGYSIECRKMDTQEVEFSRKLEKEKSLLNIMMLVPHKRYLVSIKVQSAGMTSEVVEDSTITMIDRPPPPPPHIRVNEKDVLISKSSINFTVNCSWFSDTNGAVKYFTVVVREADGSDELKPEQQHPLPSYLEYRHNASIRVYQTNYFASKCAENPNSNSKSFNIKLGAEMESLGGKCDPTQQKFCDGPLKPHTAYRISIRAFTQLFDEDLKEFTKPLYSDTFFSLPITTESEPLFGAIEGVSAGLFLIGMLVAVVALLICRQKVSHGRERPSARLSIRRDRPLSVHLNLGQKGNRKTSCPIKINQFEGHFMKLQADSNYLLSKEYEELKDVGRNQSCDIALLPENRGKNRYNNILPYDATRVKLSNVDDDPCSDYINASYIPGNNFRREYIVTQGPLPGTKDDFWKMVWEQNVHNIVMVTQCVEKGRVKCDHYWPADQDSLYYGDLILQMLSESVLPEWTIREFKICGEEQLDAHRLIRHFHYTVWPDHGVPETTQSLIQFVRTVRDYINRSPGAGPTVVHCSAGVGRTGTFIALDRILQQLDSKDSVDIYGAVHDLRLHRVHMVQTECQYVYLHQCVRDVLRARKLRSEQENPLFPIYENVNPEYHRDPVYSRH
Sequence of Tyrosine-protein phosphatase non-receptor type 6 (P29350 whole entry): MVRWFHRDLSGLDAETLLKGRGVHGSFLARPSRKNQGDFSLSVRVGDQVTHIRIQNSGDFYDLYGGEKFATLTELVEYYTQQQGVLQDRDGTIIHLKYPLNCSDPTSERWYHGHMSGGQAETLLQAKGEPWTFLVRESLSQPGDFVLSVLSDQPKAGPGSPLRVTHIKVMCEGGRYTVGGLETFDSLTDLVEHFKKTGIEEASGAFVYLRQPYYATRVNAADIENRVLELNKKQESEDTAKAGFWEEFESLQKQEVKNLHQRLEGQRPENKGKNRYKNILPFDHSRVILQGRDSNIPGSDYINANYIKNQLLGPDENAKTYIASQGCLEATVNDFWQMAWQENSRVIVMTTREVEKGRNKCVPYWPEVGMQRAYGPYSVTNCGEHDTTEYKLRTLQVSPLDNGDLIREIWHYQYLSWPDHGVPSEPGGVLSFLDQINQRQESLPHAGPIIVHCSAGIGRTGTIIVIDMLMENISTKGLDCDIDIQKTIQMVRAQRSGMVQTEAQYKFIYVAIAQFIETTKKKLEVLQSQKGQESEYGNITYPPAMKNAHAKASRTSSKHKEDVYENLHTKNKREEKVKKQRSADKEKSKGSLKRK

## O=C(CCc1ccc(C(F)(F)P(=O)(O)O)cc1)Nc1cc(NC(=O)CCc2ccc(C(F)(F)P(=O)(O)O)cc2)cc(C(=O)NCc2ccc(C(=O)O)cc2)c1
[1]
  Ki: 0.93 µM

## O=P(O)(O)C(F)(F)c1ccc(CCCCc2ccc(C(F)(F)P(=O)(O)O)cc2)cc1
[2]
  IC50: 198 µM
[3]
  IC50: 4.4 µM
[4]
  Ki: 1.5 µM
[5]
  IC50: 342 µM
[6]
  IC50: 31 µM
[7]
  IC50: 91 µM
[8]
  IC50: 6.4 µM

## O=P(O)(O)C(F)(F)c1ccc(COc2cccc(OCc3ccc(C(F)(F)P(=O)(O)O)cc3)c2)cc1
[2]
  IC50: 108 µM
[3]
  IC50: 5.3 µM
[5]
  IC50: 77 µM
[6]
  IC50: 16 µM
[7]
  IC50: 32 µM
[8]
  IC50: 7.9 µM
[9]
  IC50: 163 µM

## O=P(O)(O)C(F)(F)c1ccc(COc2ccc(OCc3ccc(C(F)(F)P(=O)(O)O)cc3)cc2)cc1
[2]
  IC50: 14 µM
[3]
  IC50: 4.2 µM
[5]
  IC50: 15 µM
[10]
  IC50: 146 µM
[6]
  IC50: 6.3 µM
[7]
  IC50: 16 µM
[8]
  IC50: 4.6 µM
[9]
  IC50: 30 µM

## O=P(O)(O)C(F)(F)c1ccc(COc2ccccc2OCc2ccc(C(F)(F)P(=O)(O)O)cc2)cc1
[2]
  IC50: 42 µM
[3]
  IC50: 1.7 µM
[5]
  IC50: 77 µM
[6]
  IC50: 15 µM
[7]
  IC50: 60 µM
[8]
  IC50: 3.2 µM
[9]
  IC50: 163 µM

## O=P(O)(O)C(F)(F)c1ccc(COCCOCc2ccc(C(F)(F)P(=O)(O)O)cc2)cc1
[2]
  IC50: 236 µM
[3]
  IC50: 3.9 µM
[5]
  IC50: 300 µM
[6]
  IC50: 61 µM
[7]
  IC50: 152 µM
[8]
  IC50: 6.1 µM
